Data on 24 molecules can be found in PMC11986672 (RSC Medicinal Chemistry, 2025).

“And” between values parts separate entries of the source, which are not always exact repeats. Identical values can stand only once. Counter-ions that a name gives are not always drawn. Like-named read-outs stand apart in the source and are kept apart here.

What is called IC50 is the midpoint of a concentration-inhibition curve.

Experiment [1] has as its system noncancerous human endometrial stromal (MAD11) cells. In words: MTT cytotoxicity assay, MAD11. In kind it is cell-based. To be noted: MAD11, 48 h, read-out: MAD11 IC50. In short, it runs like this: (§1)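 HEC1A (5000/well) and MAD11 (2500/well) cells were seeded and held overnight at 37 °C. Test compound was reconstituted in DMSO and serially diluted in medium to final 160, 80, 40, 20, 10, 5, 2.5 and 1.25 μM, in triplicate, with matched DMSO in all wells. After 48 h, MTT was added for 3 h, formazan solubilised (4 mM HCl, 0.1% NP-40, isopropanol) and absorbance read at 590/620 nm. IC50 was taken against vehicle controls; selectivity = MAD11 IC50 / HEC1A IC50.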
(Tetrazolium dyes change colour on reduction, which living cells bring about.)

Experiment [2] relates to human endometrial cancer (HEC1A) cells. The experiment is described as follows: MTT cytotoxicity assay, HEC1A. It counts as cell-based. To be noted: for IC50: 48 h; for Selectivity ratio: IC50 MAD11 divided by IC50 HEC1A; for times more potent than BH10: HEC1A IC50 compared with BH10. In short, it runs like this:
as §1

The mark [3] stands for this setting: Homo sapiens, HEC-1-A, read-out: HEC1A IC50, MTT cell viability, 48 h, n = 3 biological repeats.
The mark [4] stands for this setting: read-out: HEC1A IC50, MTT cell viability, n = 3 biological repeats.

`COC(=O)[C@H](CCCCN)NC1=C(Cl)C(=O)c2ccccc2C1=O` [Compound 30, Methyl (3-chloro-1,4-dioxo-1,4-dihydronaphthalen-2-yl)-L-lysinate]: the IC50 is more than 40 µM in experiment [1] and 38 µM in experiment [2] (setting [3]).

In the case of `O=C(O)c1ccc(-n2cc(CNC3=C(Cl)C(=O)c4ccccc4C3=O)nn2)cc1` [Compound 32, 4-(4-(((3-Chloro-1,4-dioxo-1,4-dihydronaphthalen-2-yl)amino)methyl)-1H-1,2,3-triazol-1-yl)benzoic acid], the IC50 in experiment [1] and in experiment [2] (setting [3]) was more than 40 µM in each case.

Regarding `CCCC(=O)NC1=C(NCCCN2CCCCC2)C(=O)c2ccccc2C1=O` [Compound 41, N-(1,4-Dioxo-3-((3-(piperidin-1-yl)propyl)amino)-1,4-dihydronaphthalen-2-yl)butyramide], the figures for the IC50 in experiment [1] and in experiment [2] (setting [3]) were more than 40 µM and 15 µM, respectively.

Consider `O=C1C(Cl)=C(NCCCN2CCOCC2)C(=O)c2ccccc21` [Compound 20, 2-Chloro-3-((3-morpholinopropyl)amino)naphthalene-1,4-dione], for which the figures for the IC50 in experiment [1] and in experiment [2] (setting [3]) were 21.9 µM and 6.41 µM, respectively. Moreover, the Selectivity ratio in experiment [2] was determined as 3.42.

In the case of `COC(=O)[C@H](Cc1c[nH]c2ccccc12)NC1=C(Cl)C(=O)c2ccccc2C1=O` [Compound 26, Methyl (3-chloro-1,4-dioxo-1,4-dihydronaphthalen-2-yl)-L-tryptophanate], the half-inhibitory concentration (IC50) in experiment [1] and in experiment [2] (setting [3]) was more than 40 µM throughout.

As for `O=C1C(Cl)=C(NCCN2CCN(C3=C(Cl)C(=O)c4ccccc4C3=O)CC2)C(=O)c2ccccc21` [Compound 18, 2-Chloro-3-(4-(2-((3-chloro-1,4-dioxo-1,4-dihydronaphthalen-2-yl)amino)ethyl)piperazin-1-yl)-[1,4]-naphthoquinone], in experiment [1], the IC50 is 3.4 µM. Also, in experiment [2], the “times more potent than BH10” value stood at 3.5 times and the Selectivity ratio turned out to be 1.17. For the same molecule, the IC50 in experiment [2] (setting [3]) came out at 2.91 µM.

As for `CCOC(=O)c1ccc(-n2cc(CNC3=C(Cl)C(=O)c4ccccc4C3=O)nn2)cc1` [Compound 33, Ethyl 4-(4-(((3-chloro-1,4-dioxo-1,4-dihydronaphthalen-2-yl)amino)methyl)-1H-1,2,3-triazol-1-yl)benzoate], the IC50 is 21.3 µM in experiment [1] and 11.1 µM in experiment [2] (setting [3]). Also, the Selectivity ratio in experiment [2] is recorded as 1.92.

As for `O=C(Cc1ccccc1)NC1=C(NCCCN2CCCCC2)C(=O)c2ccccc2C1=O` [Compound 50, N-(1,4-Dioxo-3-((3-(piperidin-1-yl)propyl)amino)-1,4-dihydronaphthalen-2-yl)-2-phenylacetamide], the IC50 in experiment [1] amounted to 39 µM; in experiment [2] (setting [3]), 8.8 µM. In addition, in experiment [2], the Selectivity ratio is 4.4 and 4.43.

In the case of `CCCCNC1=C(Cl)C(=O)c2ccccc2C1=O` [Compound 23, 2-(Butylamino)-3-chloro-[1,4]-naphthoquinone], the values for the half-maximal inhibitory concentration (IC50) in experiment [1] and in experiment [2] (setting [3]) were more than 40 µM and 32 µM, respectively. Besides, the Selectivity ratio in experiment [2] is more than 1.25.

For the molecule `Cc1nc2c(n1CCN1CCOCC1)C(=O)c1ccccc1C2=O` [Compound 48, 2-Methyl-1-(2-morpholinoethyl)-1H-naphtho[2,3-d]imidazole-4,9-dione], the IC50 in experiment [1] and in experiment [2] (setting [3]) was more than 40 µM in each case.

Consider `CC(=O)NC1=C(NCCCN2CCCCC2)C(=O)c2ccccc2C1=O` [Compound 39, N-(1,4-Dioxo-3-((3-(piperidin-1-yl)propyl)amino)-1,4-dihydronaphthalen-2-yl)acetamide], for which the IC50 was more than 40 µM in experiment [1], 26 µM in experiment [2] (setting [3]) and 26 µM in experiment [2] (setting [4]).

Regarding `O=C1C=C(NCCCN2CCOCC2)C(=O)c2ccccc21` [Compound 6, 2-((3-Morpholinopropyl)amino)-[1,4]-naphthoquinone], the IC50 in experiment [1] and in experiment [2] (setting [3]) was more than 40 µM throughout.

As to `CCCCC(=O)NC1=C(NCCCN2CCCCC2)C(=O)c2ccccc2C1=O` [Compound 42, N-(1,4-Dioxo-3-((3-(piperidin-1-yl)propyl)amino)-1,4-dihydronaphthalen-2-yl)pentanamide], the IC50 is more than 40 µM in experiment [1] and 15 µM in experiment [2] (setting [3]).

As for `CC1=C(NCCN2CCOCC2)C(=O)c2ccccc2C1=O` [Compound 11, 2-Methyl-3-((2-(4-morpholinyl)ethyl)amino)-[1,4]-naphthoquinone], the IC50 in experiment [1] and in experiment [2] (setting [3]) was more than 40 µM throughout.

Take `O=C1C(Cl)=C(NCCN2CCCCCC2)C(=O)c2ccccc21` [Compound 15, 2-((2-(Azepan-1-yl)ethyl)amino)-3-chloro-[1,4]-naphthoquinone]: in experiment [1], the IC50 was 2.38 µM. Also, in experiment [2], the “times more potent than BH10” value is given as approximately 8 times and the Selectivity ratio was 1.84. Further, the IC50 in experiment [2] (setting [3]) turned out to be 1.29 µM.

`O=C1C(Cl)=C(NCCN2CCCC2)C(=O)c2ccccc21` [Compound 13, 2-Chloro-3-((2-(1-pyrrolidinyl)ethyl)amino)-[1,4]-naphthoquinone]: the IC50 in experiment [1] was 2.38 µM. In experiment [2], the “times more potent than BH10” value is reported as approximately 8 times and the Selectivity ratio stood at 1.84. Besides, in experiment [2] (setting [3]), the IC50 is 1.29 µM.

In the case of `O=C1C=C(NCCCN2CCCCC2)C(=O)c2ccccc21` [Compound 7, 2-((3-(Piperidin-1-yl)propyl)amino)-[1,4]-naphthoquinone], the IC50 in experiment [1] is more than 40 µM; in experiment [2] (setting [3]) it was 17.2 µM. In addition, in experiment [2], the Selectivity ratio is listed as more than 2.32.

For the molecule `CCC(=O)NC1=C(NCCCN2CCCCC2)C(=O)c2ccccc2C1=O` [Compound 40, N-(1,4-Dioxo-3-((3-(piperidin-1-yl)propyl)amino)-1,4-dihydronaphthalen-2-yl)propionamide], the 50% inhibitory concentration (IC50) in experiment [1] came out at 38.2 µM; in experiment [2] (setting [3]), 14 µM; in experiment [2] (setting [4]), 14.1 µM. The Selectivity ratio in experiment [2] was 2.70.

Take `O=C1C(Cl)=C(NCCc2c[nH]c3ccccc23)C(=O)c2ccccc21` [Compound 19, 2-((2-(1H-Indol-3-yl)ethyl)amino)-3-chloronaphthalene-1,4-dione]: the IC50 is 40.3 µM in experiment [1] and 18.6 µM in experiment [2] (setting [3]). Also, the Selectivity ratio in experiment [2] turned out to be 2.24.

Consider `O=C1C=C(NCCN2CCOCC2)C(=O)c2ccccc21` [Compound 5, 2-((2-Morpholinoethyl)amino)naphthalene-1,4-dione], for which the IC50 in experiment [1] and in experiment [2] (setting [3]) was more than 40 µM in each case.

In the case of `O=C1C(Cl)=C(NCCCl)C(=O)c2ccccc21` [Compound 16, 2-Chloro-3-((2-chloroethyl)amino)-[1,4]-naphthoquinone], the IC50 in experiment [1] amounted to 12.1 µM; in experiment [2] (Homo sapiens, HEC-1-A, read-out: HEC1A IC50) it was 5.65 µM. Also, the Selectivity ratio in experiment [2] was determined as 2.14.

As for `CC(=O)NC1=C(NCCN2CCOCC2)C(=O)c2ccccc2C1=O` [Compound 43, N-(3-((2-Morpholinoethyl)amino)-1,4-dioxo-1,4-dihydronaphthalen-2-yl)acetamide], the IC50 in experiment [1] and in experiment [2] (setting [3]) was more than 40 µM in each case.

Regarding `O=C1C(Cl)=C(NCCN2CCNCC2)C(=O)c2ccccc21` [Compound 29, 2-Chloro-3-((2-(1-piperazinyl)ethyl)amino)-[1,4]-naphthoquinone salt], the IC50 in experiment [1] was 11.5 µM. In experiment [2], the “times more potent than BH10” value worked out at 2.2 times and the Selectivity ratio stood at 2.45. Further, the IC50 in experiment [2] (setting [3]) is 4.68 µM.

As to `COC(=O)[C@H](Cc1ccccc1)NC1=C(Cl)C(=O)c2ccccc2C1=O` [Compound 27, Methyl (3-chloro-1,4-dioxo-1,4-dihydronaphthalen-2-yl)-L-phenylalaninate], the IC50 in experiment [1] and in experiment [2] (setting [3]) was more than 40 µM throughout.
